Assays:
[1] = system: Human immunodeficiency virus 1; assay: Antiviral activity against HIV1 NL4.3 harboring integrase T124/A125 mutant by cell based luciferase reporter gene assay; format: functional, organism-based; conditions: Human immunodeficiency virus 1, NL4.3
Procedure, shortened: (§1)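 Cell-based luciferase reporter gene assay of HIV-1 replication. Virus was HxB2 (IN A124/T125), wild-type NL4.3 (T124/T125), or recombinant NL4.3 carrying IN variants A124/T125, A124/A125, N124/T125, N124/A125 or T124/A125 (T125A). EC50 is the mean of at least two experiments. Where three or more experiments were run, relative SD was 12–43%.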

[2] = Half life in human liver microsomes; format: ADME
[3] = system: Human immunodeficiency virus 1; assay: Antiviral activity against HIV1 NL4.3 harboring integrase T125A mutant by cell based luciferase reporter gene assay in presence of 50% human serum; format: functional; set-up: reference not given here
Procedure, shortened: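 Luciferase reporter gene assay with recombinant NL4.3 carrying the IN T125A substitution. […] Each value is the mean of at least two experiments.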

[4] = system: Human immunodeficiency virus 1; assay: Antiviral activity against HIV1 HxB2 harboring integrase A124/T125 mutant by cell based luciferase reporter gene assay; format: functional, organism-based; conditions: Human immunodeficiency virus 1, HxB2; procedure, shortened: as §1
[5] = Half life in rat liver microsomes; format: ADME
[6] = system: Human immunodeficiency virus 1; assay: Antiviral activity against HIV1 NL4.3 harboring integrase A124/T125 mutant by cell based luciferase reporter gene assay; format: functional, organism-based; conditions: Human immunodeficiency virus 1, NL4.3; procedure, shortened: as §1
[7] = system: Human immunodeficiency virus 1; assay: Antiviral activity against HIV1 NL4.3 harboring integrase N124/A125 mutant by cell based luciferase reporter gene assay; format: functional, organism-based; conditions: Human immunodeficiency virus 1, NL4.3; procedure, shortened: as §1
[8] = Oral bioavailability in rat at 0.4 mg/kg; format: ADME, organism-based; conditions: in vivo
Cytochrome P450 2D6 = Cytochrome P450 2D6 (Homo sapiens, UniProt P10635); assay: Inhibition of CYP2D6 (unknown origin); format: ADME
[9] = system: Human immunodeficiency virus 1; assay: Antiviral activity against HIV1 NL4.3 harboring integrase A124/A125 mutant by cell based luciferase reporter gene assay; format: functional, organism-based; conditions: Human immunodeficiency virus 1, NL4.3; procedure, shortened: as §1
[10] = system: Human immunodeficiency virus 1; assay: Antiviral activity against HIV1 NL4.3 harboring integrase N124/T125 mutant by cell based luciferase reporter gene assay; format: functional, organism-based; conditions: Human immunodeficiency virus 1, NL4.3; procedure, shortened: as §1
[11] = Solubility of the compound at pH 6.8; format: physicochemical; conditions: buffer
Procedure, shortened: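 Solubility was measured at pH 6.8 on the amorphous powder form of the compound.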

[12] = system: Human immunodeficiency virus 1; assay: Antiviral activity against HIV1 NL4.3 harboring integrase T124/T125 mutant by cell based luciferase reporter gene assay; format: functional, organism-based; conditions: Human immunodeficiency virus 1, NL4.3; procedure, shortened: as §1
[13] = Half life in rat at 0.2 mg/kg, iv and 0.4 mg/kg, po; format: ADME, organism-based; conditions: in vivo
Cytochrome P450 3A4 = Cytochrome P450 3A4 (Homo sapiens, UniProt P08684); assay: Inhibition of CYP3A4 (unknown origin); format: ADME
[14] = Apparent permeability across human Caco2 cells; format: ADME, cell-based; conditions: Caco-2
[15] = target: T1, Human immunodeficiency virus type 1 integrase (Human immunodeficiency virus 1, UniProt Q7ZJM1); assay: Inhibition of HIV1 integrase by LTR cleavage assay
[16] = target: T1, Human immunodeficiency virus type 1 integrase; assay: Binding affinity to HIV1 integrase by displacement assay; conditions: read-out: Kd(app)
Procedure, shortened: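 The displacement assay against HIV-1 integrase gives the value as an apparent dissociation constant (Kd-app).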

[17] = system: Human immunodeficiency virus 1; assay: Ratio of EC50 for HIV1 NL4.3 harboring integrase T124/A125 mutant to EC50 for HIV1 HxB2 harboring integrase A124/T125 mutant

T1 sequence (Q7ZJM1 whole entry): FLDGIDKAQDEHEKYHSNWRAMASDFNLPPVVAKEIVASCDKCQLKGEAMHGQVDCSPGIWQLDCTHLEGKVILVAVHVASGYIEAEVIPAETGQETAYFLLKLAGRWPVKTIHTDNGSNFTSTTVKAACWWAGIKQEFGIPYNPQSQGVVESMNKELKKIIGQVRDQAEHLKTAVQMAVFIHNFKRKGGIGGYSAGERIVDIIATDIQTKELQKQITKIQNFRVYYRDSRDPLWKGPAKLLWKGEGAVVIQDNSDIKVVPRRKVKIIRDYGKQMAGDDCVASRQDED
Cytochrome P450 2D6, sequence (P10635 whole entry): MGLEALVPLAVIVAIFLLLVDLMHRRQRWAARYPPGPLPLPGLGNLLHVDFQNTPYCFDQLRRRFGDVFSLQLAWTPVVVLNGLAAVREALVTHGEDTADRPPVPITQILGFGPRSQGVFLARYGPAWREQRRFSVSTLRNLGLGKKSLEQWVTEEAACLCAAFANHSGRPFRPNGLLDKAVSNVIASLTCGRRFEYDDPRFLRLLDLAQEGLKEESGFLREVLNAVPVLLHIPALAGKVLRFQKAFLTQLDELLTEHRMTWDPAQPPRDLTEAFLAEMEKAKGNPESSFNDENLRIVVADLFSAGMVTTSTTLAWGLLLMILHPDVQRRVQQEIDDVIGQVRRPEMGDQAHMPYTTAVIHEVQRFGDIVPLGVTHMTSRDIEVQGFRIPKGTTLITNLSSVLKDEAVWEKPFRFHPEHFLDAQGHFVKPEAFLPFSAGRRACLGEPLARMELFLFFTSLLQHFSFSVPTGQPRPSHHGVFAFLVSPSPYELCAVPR
Cytochrome P450 3A4, sequence (P08684 whole entry): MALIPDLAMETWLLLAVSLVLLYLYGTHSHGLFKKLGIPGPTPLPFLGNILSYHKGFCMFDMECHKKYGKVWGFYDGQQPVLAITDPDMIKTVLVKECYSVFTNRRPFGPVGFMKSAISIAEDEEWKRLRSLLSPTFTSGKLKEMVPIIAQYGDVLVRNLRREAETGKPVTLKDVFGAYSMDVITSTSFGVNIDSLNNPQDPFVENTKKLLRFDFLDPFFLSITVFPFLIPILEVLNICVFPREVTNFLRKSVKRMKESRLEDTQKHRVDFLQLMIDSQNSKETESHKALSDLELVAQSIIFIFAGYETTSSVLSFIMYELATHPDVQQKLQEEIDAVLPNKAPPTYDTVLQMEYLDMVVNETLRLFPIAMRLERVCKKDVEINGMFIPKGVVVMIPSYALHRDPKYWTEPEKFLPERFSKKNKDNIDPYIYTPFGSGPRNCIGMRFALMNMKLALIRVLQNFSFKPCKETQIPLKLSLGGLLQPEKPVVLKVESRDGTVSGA

Compound	EC50 [1] [nM]	EC50 [4] [nM]	Kd [16] [nM]	other results
Cc1ccc2c(-c3ccc4c(c3Cl)NCCO4)c([C@H](OC(C)(C)C)C(=O)O)c(C)nc2c1	29			half-life [2]: 65 min; fold change (FC) [3]: 15
Cc1nc2ccccc2c(-c2ccc(Cl)cc2)c1CC(=O)O		> 43000		
Cc1nc2ccccc2c(-c2ccc3c4c(ccnc24)CCO3)c1[C@H](OC(C)(C)C)C(=O)O [BI-224436]		11		half-life [5]: > 300 min; EC50 [6]: 11 nM; EC50 [7]: 11 nM; bioavailability [8]: 54%; IC50 (Cytochrome P450 2D6): > 30 µM; EC50 [9]: 11 nM; half-life [2]: 210 min; EC50 [10]: 11 nM; solubility [11]: > 850 µg/mL; EC50 [12]: 11 nM; half-life [13]: 528 min; IC50 (Cytochrome P450 3A4): 23 µM; Papp [14]: 14 ×10⁻⁶ cm/s; fold change (FC) [3]: 2.1
Cc1ccc2c(-c3cccc4cccnc34)c([C@H](OC(C)(C)C)C(=O)O)c(C)nc2c1	300	34		half-life [2]: > 300 min; fold change (FC) [3]: 4
Cc1ccc2c(-c3ccc4c(c3)CCCO4)c([C@H](OC(C)(C)C)C(=O)O)c(C)nc2c1	22	7		half-life [2]: 66 min; fold change (FC) [3]: 66
Cc1ccc2c(-c3ccc4c(c3Cl)CCCO4)c([C@H](OC(C)(C)C)C(=O)O)c(C)nc2c1	22	2		fold change (FC) [3]: 83
CCCC(C(=O)O)c1c(C)nc2ccc(Br)cc2c1-c1ccc(Cl)cc1 (configuration not stated)		920		IC50 [15]: 77 nM
Cc1ccc2c(-c3ccc4c5c(ccnc35)CCO4)c([C@H](OC(C)(C)C)C(=O)O)c(C)nc2c1	21	6		half-life [2]: 210 min; fold change (FC) [3]: 4.7
Cc1nc2ccc(Br)cc2c(-c2ccccc2)c1CC(=O)O		> 33000		
Cc1ccc2nc(C)c([C@H](OC(C)(C)C)C(=O)O)c(-c3ccc(Cl)cc3)c2c1	160	27	48	
Cc1ccc2c(-c3ccc(Cl)cc3)c([C@H](OC(C)(C)C)C(=O)O)c(C)nc2c1	130	13	40	half-life [2]: 25 min; fold change (FC) [3]: 25
Cc1nc2ccccc2c(-c2ccc(Cl)cc2)c1[C@H](OC(C)(C)C)C(=O)O	110	23	49	
Cc1nc2ccc(Br)cc2c(-c2ccc(Cl)cc2)c1[C@H](OC(C)C)C(=O)O		130	280	
CO[C@@H](C(=O)O)c1c(C)nc2ccc(Br)cc2c1-c1ccc(Cl)cc1		47000		IC50 [15]: 3100 nM
Cc1nc2cc(Cl)ccc2c(-c2ccc(Cl)cc2)c1[C@H](OC(C)(C)C)C(=O)O	120	31	140	
Cc1nc2ccc(Br)cc2c(-c2ccc(Cl)cc2)c1C(C)C(=O)O (configuration not stated)		13000		IC50 [15]: 310 nM
CO[C@H](C(=O)O)c1c(C)nc2ccc(Br)cc2c1-c1ccc(Cl)cc1		450	4700	IC50 [15]: 28 nM
Cc1nc2ccc(Cl)cc2c(-c2ccccc2)c1CC(=O)O		> 40000		
Cc1nc2ccc(Br)cc2c(-c2ccc(Cl)cc2)c1[C@H](OC(C)(C)C)C(=O)O	610	78	150	Ratio EC50 [17]: 8
Cc1nc2cc(F)ccc2c(-c2ccc(Cl)cc2)c1[C@H](OC(C)(C)C)C(=O)O	91	26	68	
Cc1nc2ccc(F)cc2c(-c2ccc(Cl)cc2)c1[C@H](OC(C)(C)C)C(=O)O	70	28	61	
Cc1nc2ccc(Br)cc2c(-c2ccc(Cl)cc2)c1CC(=O)O		16000		IC50 [15]: 270 nM
COC(C(=O)O)c1c(C)nc2ccc(Br)cc2c1-c1ccc(Cl)cc1 (configuration not stated)		990		IC50 [15]: 40 nM
Cc1ccc(-c2c(CC(=O)O)c(C)nc3ccc(Br)cc23)cc1		20000		IC50 [15]: 350 nM

Source: ChEMBL document CHEMBL3259658, “Discovery of BI 224436, a Noncatalytic Site Integrase Inhibitor (NCINI) of HIV-1” (ACS Med Chem Lett, 2014)
